The test system of assay [1] is Plasmodium berghei. Kind of assay: Antiplasmodial activity against firefly luciferase expressing liver stage Plasmodium berghei infected in human Huh-7 cells assessed as reduction in parasite growth measured after 48 hrs post infection by […] luminescence assay. In kind it is functional, organism-based. Conditions: Huh-7, 48 h. The method in brief: (§1)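 Huh7 cells in supplemented RPMI 1640 seeded the day before; ~1 h before infection, medium switched to infection medium with gentamicin, amphotericin B and compound. Cells then infected with PbGFP-Luccon sporozoites from Anopheles stephensi salivary glands. At 48 h, parasite load read as luciferase luminescence in lysates, normalized to 0.01% DMSO control; IC50 by nonlinear regression.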
On the technique in general: Resazurin is reduced to fluorescent resorufin, in cell work by metabolically active cells.

The test system of assay [2] is Huh-7. Kind of assay: Cytotoxicity against human Huh-7 cells assessed as reduction in cell confluency at 10 uM measured after 48 hrs by Alamar blue staining based analysis relative to control. In kind it is functional. More on the design: scale not given: the % may be the effect or the level left.
Assay [3] deals with Plasmodium berghei. Kind of assay: Antiplasmodial activity against firefly luciferase expressing liver stage Plasmodium berghei infected in human Huh-7 cells assessed as reduction in parasite growth at 1 to 10 uM measured after 48 hrs post infection by […] luminescence assay. Format: functional, organism-based. Conditions: dose 1-10 µM. The method in brief: as §1

For assay [4], the system named is Plasmodium falciparum. Kind of assay: Antiplasmodial activity against Plasmodium falciparum NF54-gexp02-Tom gametocytes infected in human erythrocyte at 5 uM by giemsa staining based light microscopy analysis relative to control. Format: functional.
Assay [5] deals with Plasmodium berghei. Kind of assay: Antiplasmodial activity against firefly luciferase expressing liver stage Plasmodium berghei infected in human Huh-7 cells measured after 48 hrs post infection by […] luminescence assay. Format: functional, organism-based. The settings on record: Huh-7, 48 h. The method in brief:
as §1

In assay [6] the test system is Plasmodium falciparum. Kind of assay: Antiplasmodial activity against blood stage chloroquine-sensitive Plasmodium falciparum 3D7 infected in human erythrocyte. In kind it is functional, organism-based. Conditions: 3D7, Erythrocyte. Summed up:
(§2)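 3D7 asexual parasites grown in group B erythrocytes, 3% hematocrit, RPMI with 0.5% Albumax II and 2 mM L-glutamine, 37 °C, 5% O2/5% CO2/90% N2. Rings synchronized by 5% sorbitol, then exposed 48 h to compounds (0.0000256–10 μM). Syto11 nuclear stain and flow cytometry (488 nm excitation, 530/30 emission). Inhibition scaled to untreated (0%) and chloroquine-treated (100%) cultures; IC50 by sigmoidal fit.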

Assay [7] has as its system Plasmodium falciparum. Nature of the assay: Antiplasmodial activity against Plasmodium falciparum NF54-gexp02-Tom gametocytes infected in human erythrocyte by giemsa staining based light microscopy analysis. Format: functional, organism-based. Summed up:
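NF54-gexp02-Tom line (tdTomato under early gametocyte promoter) grown in group B human erythrocytes, 3% hematocrit, RPMI with 10% human plasma and 2 mM choline chloride, 37 °C, 5% O2/5% CO2/90% N2. Sexual conversion induced by choline removal plus sorbitol synchronization; compounds 0.0048–100 μM present throughout.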

In assay [8] the test system is Plasmodium falciparum. Kind of assay: Antiplasmodial activity against blood stage chloroquine-sensitive Plasmodium falciparum 3D7 infected in human erythrocyte incubated for 48 hrs by Syto11 staining based flow cytometry analysis. Conditions: 3D7, Erythrocyte. Format: functional, organism-based. Summed up: as §2
On the technique in general: A flow cytometer gives signals particle by particle.

The source made the active and inactive calls. The rule behind the calls is not given here.

The text below walks through data of ChEMBL document CHEMBL5620404, “New 4-(N-cinnamoylbutyl)aminoacridines as potential multi-stage antiplasmodial leads” (Eur J Med Chem, 2023).

In the case of `COc1cc(NCCCCNC(=O)/C=C/c2ccc(Cl)cc2)c2nc3cc(Cl)ccc3cc2c1`, the IC50 in assay [1] was determined as 0.998 µM. In addition, the Activity in assay [2] is given as ~75%; in assay [4] it was 15%. In assay [3], the outcome was Active.

Consider `COc1cc(NCCCCN)c2nc3cc(Cl)ccc3cc2c1`, for which the IC50 in assay [5] was determined as 2.22 µM; in assay [6], 5.64 µM.

On to `COc1ccc(/C=C/C(=O)NCCCCNc2cc(OC)cc3cc4ccc(Cl)cc4nc23)cc1`, for which the figures for the IC50 in assay [7], in assay [1] and in assay [8] were 0.52 µM, 1.18 µM and 10.3 µM, respectively. In addition, the Activity in assay [2] is reported as ~75%; in assay [4], >40%. The outcome in assay [3] was Active.

Take `COc1cc(NC(C)CCCN)c2ncccc2c1` (stereo not given) [PRIMAQUINE]: in assay [1], the 50% inhibitory concentration (IC50) was determined as 12.3 µM.

Take `COc1cc(NCCCCNC(=O)/C=C/c2ccc(F)cc2)c2nc3cc(Cl)ccc3cc2c1`: the 50% inhibitory concentration (IC50) in assay [1] worked out at 0.884 µM; in assay [8], 5.83 µM. The Activity in assay [2] is reported as ~75%; in assay [4] it was 15%. Further, in assay [3], the result was Active.

Turning to `COc1cc(NCCCCNC(=O)/C=C/c2ccc(OC)c(OC)c2)c2nc3cc(Cl)ccc3cc2c1`, in assay [3], the outcome was Active. In assay [4], this compound returned an Activity of 15%.

Take `COc1cc(NCCCCNC(=O)/C=C/c2ccc(C)cc2)c2nc3cc(Cl)ccc3cc2c1`: the IC50 in assay [7] came to 0.63 µM; in assay [8], 10.8 µM. Moreover, in assay [3], the result was Active. Also, the Activity in assay [4] is recorded as >40%.

With `COc1cc(NCCCCNC(=O)/C=C/c2cccc(F)c2)c2nc3cc(Cl)ccc3cc2c1`, the IC50 in assay [7] came to 0.14 µM; in assay [1], 0.561 µM; in assay [8], 4.34 µM. In addition, the Activity in assay [2] was ~75%; in assay [4] it was >40%. The outcome in assay [3] was Active.

In the case of `COc1cc(NCCCCNC(=O)/C=C/c2ccc([N+](=O)[O-])cc2)c2nc3cc(Cl)ccc3cc2c1`, the IC50 in assay [7] worked out at 16.3 µM; in assay [1], 1.19 µM; in assay [8], 3.82 µM. Also, the Activity in assay [2] is ~75%; in assay [4], >40%. Further, the result in assay [3] was Active.

As for `COc1cc(NCCCCNC(=O)/C=C/c2ccc(C(F)(F)F)cc2)c2nc3cc(Cl)ccc3cc2c1`, the outcome in assay [3] was Active. Further, the Activity in assay [4] was 15%.

For the compound `COc1cc(NCCCCNC(=O)/C=C/c2ccc(C(C)C)cc2)c2nc3cc(Cl)ccc3cc2c1`, in assay [1], the half-maximal inhibitory concentration (IC50) is 0.129 µM. Besides, the result in assay [3] was Active.

Turning to `COc1cc(NCCCCNC(=O)/C=C/c2ccccc2)c2nc3cc(Cl)ccc3cc2c1`, the IC50 in assay [7] was 6.66 µM; in assay [1], 0.496 µM; in assay [8] it was > 70 µM. Further, the Activity is recorded as ~75% in assay [2] and >40% in assay [4]. In assay [3], the result was Active.

For `COc1cc(NCCCCNC(=O)/C=C/c2ccc(N(C)C)cc2)c2nc3cc(Cl)ccc3cc2c1`, the outcome in assay [3] was Active. This compound gave an Activity in assay [4] of 15%.

As to `COc1cc(NCCCCNC(=O)/C=C/c2ccc(Br)cc2)c2nc3cc(Cl)ccc3cc2c1`, the result in assay [3] was Active. The Activity in assay [4] was 15%.

A word on the IC50: it is the concentration that inhibits the measured activity by half.
